Screens from PubChem.
The sample as a whole holds a higher share of hits than the screen did.
CHOP inhibitor: CHOP inhibition in unfolded protein response; CHO-K1 CHOP-promoter luciferase, tunicamycin-induced, 15-18 h; AID 2732; actives 3.8% (n = 220,000); inhibition, % at 10 µM;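 active means compounds that reduced the stress-induced luciferase reporter signal by more than about 70% of percent inhibition, limit read from the data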;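 further: 0% = tunicamycin plus vehicle and 100% = wells without tunicamycin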
Jurkat NFkB inh: lowers PMA/ionomycin-induced NF-kB signal in Jurkat cells | PMA/ionomycin-induced NF-kB luciferase reporter, luminescence | inhibition, % at 4 µM | actives 0.53% (n = 330,000); in the data active means inhibition above about 50%
XBP1 UPR activ: activators of adaptive arm of unfolded protein response (XBP1); CHO-XBP1 luciferase reporter, IRE1-XBP1 UPR activation, luminescence; percent of tunicamycin response, DMSO as zero; activation, % at 20 µM; actives 0.33% (n = 330,000);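 active means versus positive control, 20 µM dose yields 30% or more activation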;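 further: 100% = tunicamycin at 10 µg/mL and 0% = DMSO only wells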
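Material: CHO cell line with stable XBP1 luciferase reporter; schedule: 16-18 h cell attachment at 37 °C, then 6 h compound exposure; signal: glow luminescence from Steady-Glo reagent; medium: serum-containing F12 medium, 10% FBS; benchmarks: tunicamycin 10 µg/mL and vehicle-only wells; read-out: percent activation relative to tunicamycin reference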
697 NFkB inh: inhibitors of the PMA/ionomycin-induced NF-kB reporter in 697 B cells; inhibition, % at 4 µM; AID 435022; actives 0.33% (n = 330,000); 697 B-cell NF-kB luciferase reporter, 16 h; in the data active means inhibition above about 35%
CHOP UPR activ: apoptotic UPR (CHOP) activation; CHO-CHOP luciferase reporter, luminescence; percent of tunicamycin response over DMSO baseline; activation, % at 10 µM; actives 0.34% (n = 330,000);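 active means at 10 µM dose, activation of 40% or more, normalized to positive control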;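 further: 100% = tunicamycin at 10 µg/mL and 0% = DMSO alone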
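Test system: CHO CHOP reporter cells. Input: 500 CHO-CHOP cells per well. Medium: F12 with 10% FBS. Technique: luciferase luminescence. Measure: percent activation relative to tunicamycin control. Dosing: 10 µM compound, 0.5% DMSO. Timing: 16-18 h cell attachment, then 6 h compound exposure, 37 °C.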
An asterisk follows results filed as active; · = no result shown.

SMILES	CHOP inhibitor	Jurkat NFkB inh	XBP1 UPR activ	697 NFkB inh	CHOP UPR activ
COc1ccccc1N/C(N)=N/c1nc(C)cc(C)n1	-3	-9	-2	5	0
CCOC(=O)c1c(NC(=O)COc2cccc3c2CCN(CC)C3=O)sc2c1CCC2	78*	5	1	-10	-2
COc1nc(N2CCCCCC2)nc(N2CCCCCC2)n1	88*	1	3	-46	-2
O=C(Nc1ccc(F)cc1)C1CCCN(S(=O)(=O)c2ccc3[nH]c(=O)ccc3c2)C1 (stereo not given)	·	7	0	15	3
Cc1cc(C)c(C)c(OCCCCn2cnc3ccccc3c2=O)c1	91*	2	-1	-10	0
Cn1cccc1C(=O)NC(=O)COC(=O)CC12CC3CC(CC(Br)(C3)C1)C2	29	-10	0	-5	0
CC(C)c1cccc(C(C)C)c1NC(=O)c1ccc(OCC(=O)NCc2ccccc2)cc1	94*	0	2	20	0
Cc1ccc(-n2cc(CNCCc3cscn3)c(-c3ccc(F)cc3)n2)cc1	85*	-4	0	-15	0
c1ccc(CNc2ncnc3scc(-c4cccs4)c23)nc1	72*	28	2	-120	-1
CSc1nc(C)cc(SCC(=O)Nc2ccc(Cl)cc2Cl)n1	87*	0	-2	-12	2
CC(C(=O)NC1=NCCS1)N1C(=O)C2CC=CCC2C1=O (stereo not given)	83*	-5	2	10	2
CC(C)OP(=O)(c1ccc(N(C)C)cc1)C(O)c1ccc(N(C)C)cc1 (stereo not given)	·	3	0	8	1
Brc1ccc(CSc2nccn2-c2ccccc2)cc1	76*	-8	4	12	-1
O=c1c2ccccc2c(-c2ccc(O)cc2)nn1-c1cccc(C(F)(F)F)c1	94*	7	2	-4	0
CCOC(=O)C(=O)Nc1ncc(Cl)s1	4	3	-2	4	3
CN(c1ccc(F)cc1)S(=O)(=O)c1ccc(Cl)c(C(=O)NCc2ccco2)c1	·	2	-1	13	3
CC1(C)CC(CCNS(=O)(=O)c2ccccc2)(c2ccccc2)CCO1 (stereo not given)	-9	8	-1	7	1
OCCN=C1CCCc2c1[nH]c1ccc(Br)cc21	72*	0	2	4	-1
COc1ccc2[nH]c3c(N4CCN(Cc5ccc6c(c5)OCO6)CC4)ncnc3c2c1	39	20	0	8	-2
NS(=O)(=O)c1ccc(N=Nc2ccc(=O)[nH]c2O)cc1	12	·	·	·	·
CCCn1c(O)c(C=Nc2ccccc2)sc1=S	87*	-23	1	-10	5
COc1ccc(C(C(=O)NC2CCCC2)N(C(=O)c2snc(-c3ccc(F)cc3)c2N)c2ccc(F)cc2)cc1 (stereo not given)	47	12	7	-16	7
COc1ccc(N=C/C=C2/C=C(c3ccccc3)OC(C)(C)O2)cc1	94*	0	-2	24	1
COc1ccc(NC(=O)[C@H](C)NC(=O)C2CCN(S(=O)(=O)c3ccc(OC)cc3)CC2)cc1	·	26	-2	-4	-1
Cc1ccccc1N=C(NOCc1ccc(Cl)cc1Cl)c1nonc1N	85*	23	0	6	0
SMILES	CHOP inhibitor	Jurkat NFkB inh	XBP1 UPR activ	697 NFkB inh	CHOP UPR activ
CC(C)OC(=O)C(C(=O)C(F)(F)F)c1cc(NS(=O)(=O)c2ccc3ccccc3c2)c2ccccc2c1O (stereo not given)	92*	37	-1	-72	3
COc1ccc(/C=N/Nc2nc(C(=O)O)cs2)cc1	·	8	-8	-92	-6
CN[C@H](CC(C)C)C(=O)N[C@H]1C(=O)N[C@@H](CC(N)=O)C(=O)N[C@H]2C(=O)N[C@H]3C(=O)N[C@H](C(=O)N[C@H](C(=O)O)c4cc(O)cc(O)c4-c4cc3ccc4O)[C@H](O)c3ccc(c(Cl)c3)Oc3cc2cc(c3O[C@@H]2O[C@H](CO)[C@@H](O)[C@H](O)[C@H]2O[C@H]2C[C@](C)(N)[C@H](O)[C@H](C)O2)Oc2ccc(cc2Cl)[C@H]1O	2	·	·	·	·
COc1cc(CNc2nc(C)c([N+](=O)[O-])c(C)c2C#N)cc(OC)c1OC	79*	8	-1	0	-1
CS(=O)(=O)Nc1ccccc1C(=O)OCC(=O)N1CCC(c2ccccc2)=N1	·	5	0	4	-3
COc1cc(S(=O)(=O)NC2CCCCC2)ccc1Cl	23	-15	-2	-27	-1
O=C(COC(=O)C12CC3CC(CC(C3)C1)C2)NC12CC3CC(CC(C3)C1)C2	76*	9	2	23	-1
Cc1ccc2[nH]c(C)c(CCNC(=O)c3cc4cc([N+](=O)[O-])ccc4oc3=O)c2c1	89*	11	4	-9	-3
O=C1COc2ccc(C(=O)COC(=O)c3sc4ccccc4c3Cl)cc2N1	21	-6	47*	1	-2
CCC(Sc1nc2cc(OC)c(OC)cc2c(=O)n1Cc1ccco1)C(=O)NCCOC (stereo not given)	-21	3	3	31	-1
Cc1ccc(C)c(NS(=O)(=O)c2ccc3[nH]c(=O)oc3c2)c1	3	-12	-3	20	-2
CC(C)(O)C#Cc1ccc([C@@H]2C[C@H]3CN(c4ccccc4)C(=O)[C@]34CCCN24)s1	95*	23	-2	-3	-2
Cc1onc(-c2c(F)cccc2Cl)c1C(=O)NCCc1ccncc1	·	-14	-5	2	2
Cc1cccc2sc(N(CCN(C)C)C(=O)c3cc(Cl)sc3Cl)nc12	72*	8	2	-12	2
Cc1ccc(/C=C2/Sc3ccc(C(=O)N4CCN(c5ccccn5)CC4)cc3NC2=O)cc1	·	-11	5	-30	1
Cc1cc(OCC(=O)NCCc2c[nH]c3ccccc23)c2c(C)cc(=O)oc2c1	·	8	1	20	-2
Cc1ccc(C(=O)NCC(=O)OCc2c(F)cccc2Cl)s1	·	-2	1	-15	4
COc1nc(C)nc2c1sc(=S)n2C	71*	0	0	-1	-1
Cc1cc(C)cc(OCC(=O)N2N=C(C(F)(F)F)CC2(O)C(C)(C)C)c1 (stereo not given)	78*	-7	-2	-10	-2
COc1cccc(-c2nc(NC(C)C)c3ccccc3n2)c1O	51	-4	9	29	0
CCOC(=O)c1cnc(SC)nc1Sc1ccccc1	75*	10	-1	4	-1
CCn1c(=O)c(C(=O)Nc2ccccn2)c(O)c2ccccc21	81*	11	0	4	0
CN(C)S(=O)(=O)c1ccc(NC(=O)CSc2nnc(-c3ccco3)o2)cc1	·	-12	-2	-6	2
O=C1CC(c2cccnc2)c2cc3c(cc2N1)OCO3 (stereo not given)	-8	2	-2	-1	-1
COc1ccc(S(=O)(=O)NCCSCc2cccc(C)c2)cc1Br	85*	-5	-2	-5	2
CCN(CC)c1ccc(C(=O)OCC(=O)N2CCN(c3ccccc3)CC2)cc1	33	-3	-4	0	-3
O=C(Nc1nc(-c2ccccc2)cs1)c1ccc(Br)o1	74*	3	5	15	6
CCOc1ccc(-n2c(N)c(-c3nc4ccccc4n3C)c3nc4ccccc4nc32)cc1	93*	12	21	-24	27
